Assay results taken from ChEMBL document CHEMBL4371031, “In Vitro Antiviral Activity of New Oxazoline Derivatives as Potent Poliovirus Inhibitors” (J Med Chem, 2019).
pEC50: −log10 of the molar value.

Columns and labels:
[1] = test system: Poliovirus 2; assay: Antiviral activity against Human poliovirus 2 10231 infected in human HeLa cells assessed as reduction in virus-induced cytopathic effect after 72 hrs by crystal violet staining-based assay; format: functional, organism-based; conditions: Enterovirus C, 10231, HeLa
Summary of the method: (§1)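 HeLa cells grown in MEM-10% FBS, seeded at 2x10^5 cells/mL in MEM-2% FBS and preincubated 24 h at 37°C, 5% CO2. Compound and virus were cross-titrated […] compound in 0.5 log10 steps (7-point curves), with duplicate wells and three replicate tests per virus. After 72 h at 37°C, cells were crystal violet stained and read at 590 nm. EC50 came from a four-parameter fit; if all virus dilutions gave >80% monolayer destruction, the value was […].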

[2] = test system: Poliovirus 2; assay: Antiviral activity against Human poliovirus 2 10219 infected in human HeLa cells assessed as reduction in virus-induced cytopathic effect after 72 hrs by crystal violet staining-based assay; format: functional, organism-based; conditions: Enterovirus C, 10219, HeLa; summary of the method: as §1
[3] = test system: Poliovirus 2; assay: Antiviral activity against Human poliovirus 2 10230 infected in human HeLa cells assessed as reduction in virus-induced cytopathic effect after 72 hrs by crystal violet staining-based assay; format: functional, organism-based; conditions: Enterovirus C, 10230, HeLa; summary of the method: as §1
[4] = test system: Poliovirus 2; assay: Antiviral activity against Human poliovirus 2 10226 infected in human HeLa cells assessed as reduction in virus-induced cytopathic effect after 72 hrs by crystal violet staining-based assay; format: functional, organism-based; conditions: Enterovirus C, 10226, HeLa; summary of the method: as §1
[5] = Therapeutic ratio of CC50 for human HeLa cells to EC50 for Poliovirus Sabin 2 infected in human HeLa cells; format: toxicity, cell-based; conditions: read-out: Ratio CC50/EC50
[6] = test system: Poliovirus 2; assay: Antiviral activity against Human poliovirus 2 Lansing infected in human HeLa cells assessed as reduction in virus-induced cytopathic effect after 72 hrs by crystal violet staining-based assay; format: functional, organism-based; conditions: Enterovirus C; summary of the method: as §1
[7] = test system: Poliovirus 2; assay: Antiviral activity against Human poliovirus 2 10220 infected in human HeLa cells assessed as reduction in virus-induced cytopathic effect after 72 hrs by crystal violet staining-based assay; format: functional, organism-based; conditions: Enterovirus C, 10220, HeLa; summary of the method: as §1
[8] = test system: Poliovirus 3; assay: Antiviral activity against Human poliovirus 3 10805 infected in human HeLa cells assessed as reduction in virus-induced cytopathic effect after 72 hrs by crystal violet staining-based assay; format: functional, organism-based; conditions: Enterovirus C, 10805, HeLa; summary of the method: as §1
[9] = test system: Poliovirus 1; assay: Antiviral activity against Human poliovirus 1 10240 infected in human HeLa cells assessed as reduction in virus-induced cytopathic effect after 72 hrs by crystal violet staining-based assay; format: functional, organism-based; conditions: Enterovirus C, 10240, HeLa; summary of the method: as §1
[10] = test system: Poliovirus 3; assay: Antiviral activity against Human poliovirus 3 Sabin 3 infected in human HeLa cells assessed as reduction in virus-induced cytopathic effect after 72 hrs by crystal violet staining-based assay; format: functional, organism-based; conditions: Enterovirus C, Sabin 3, HeLa; summary of the method: as §1
[11] = test system: Poliovirus 2; assay: Antiviral activity against Human poliovirus 2 10233 infected in human HeLa cells assessed as reduction in virus-induced cytopathic effect after 72 hrs by crystal violet staining-based assay; format: functional, organism-based; conditions: Enterovirus C, 10233, HeLa; summary of the method: as §1
[12] = test system: Poliovirus 1; assay: Antiviral activity against Human poliovirus 1 10222 infected in human HeLa cells assessed as reduction in virus-induced cytopathic effect after 72 hrs by crystal violet staining-based assay; format: functional, organism-based; conditions: Enterovirus C, 10222, HeLa; summary of the method: as §1
[13] = test system: Poliovirus 1; assay: Antiviral activity against Human poliovirus 1 10241 infected in human HeLa cells assessed as reduction in virus-induced cytopathic effect after 72 hrs by crystal violet staining-based assay; format: functional, organism-based; conditions: Enterovirus C, 10241, HeLa; summary of the method: as §1
[14] = test system: Poliovirus 1; assay: Antiviral activity against Human poliovirus 1 Sabin 1 infected in human HeLa cells assessed as reduction in virus-induced cytopathic effect after 72 hrs by crystal violet staining-based assay; format: functional, organism-based; conditions: Enterovirus C, Sabin 1, HeLa; summary of the method: as §1
[15] = test system: Poliovirus 1; assay: Antiviral activity against Human poliovirus 1 10690 infected in human HeLa cells assessed as reduction in virus-induced cytopathic effect after 72 hrs by crystal violet staining-based assay; format: functional, organism-based; conditions: Enterovirus C, 10690, HeLa; summary of the method: as §1
[16] = test system: Poliovirus 1; assay: Antiviral activity against Human poliovirus 1 10239 infected in human HeLa cells assessed as reduction in virus-induced cytopathic effect after 72 hrs by crystal violet staining-based assay; format: functional, organism-based; conditions: Enterovirus C, 10239, HeLa; summary of the method: as §1
[17] = test system: Poliovirus 1; assay: Antiviral activity against Human poliovirus 1 10224 infected in human HeLa cells assessed as reduction in virus-induced cytopathic effect after 72 hrs by crystal violet staining-based assay; format: functional, organism-based; conditions: Enterovirus C, 10224, HeLa; summary of the method: as §1
[18] = test system: Poliovirus 2; assay: Antiviral activity against Human poliovirus 2 MEF-1 infected in human HeLa cells assessed as reduction in virus-induced cytopathic effect after 72 hrs by crystal violet staining-based assay; format: functional, organism-based; conditions: Enterovirus C, MEF-1, HeLa; summary of the method: as §1
[19] = test system: Poliovirus 1; assay: Antiviral activity against Human poliovirus 1 10237 infected in human HeLa cells assessed as reduction in virus-induced cytopathic effect after 72 hrs by crystal violet staining-based assay; format: functional, organism-based; conditions: Enterovirus C, 10237, HeLa; summary of the method: as §1
[20] = test system: Poliovirus 3; assay: Antiviral activity against Human poliovirus 3 Leon infected in human HeLa cells assessed as reduction in virus-induced cytopathic effect after 72 hrs by crystal violet staining-based assay; format: functional, organism-based; conditions: Enterovirus C; summary of the method: as §1
[21] = test system: Poliovirus 2; assay: Antiviral activity against Human poliovirus 2 P712 infected in human HeLa cells assessed as reduction in virus-induced cytopathic effect after 72 hrs by crystal violet staining-based assay; format: functional, organism-based; conditions: Enterovirus C; summary of the method: as §1
[22] = test system: Poliovirus 2; assay: Antiviral activity against Human poliovirus 2 10234 infected in human HeLa cells assessed as reduction in virus-induced cytopathic effect after 72 hrs by crystal violet staining-based assay; format: functional, organism-based; conditions: Enterovirus C, 10234, HeLa; summary of the method: as §1
[23] = test system: Poliovirus 3; assay: Antiviral activity against Human poliovirus 3 Saukett infected in human HeLa cells assessed as reduction in virus-induced cytopathic effect after 72 hrs by crystal violet staining-based assay; format: functional, organism-based; conditions: Enterovirus C; summary of the method: as §1
[24] = test system: Poliovirus 2; assay: Antiviral activity against Human poliovirus 2 10221 infected in human HeLa cells assessed as reduction in virus-induced cytopathic effect after 72 hrs by crystal violet staining-based assay; format: functional, organism-based; conditions: Enterovirus C, 10221, HeLa; summary of the method: as §1
[25] = test system: Poliovirus 3; assay: Antiviral activity against Poliovirus Sabin 3 infected in human HeLa cells assessed as reduction in virus-induced cytopathic effect after 72 hrs by crystal violet staining-based assay; format: functional, organism-based; conditions: Enterovirus C
Summary of the method: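 HeLa cells grown in MEM-10% FBS, seeded at 2x10^5 cells/mL in MEM-2% FBS and held 24 h at 37°C, 5% CO2. Compound and virus were cross-titrated together on the cells starting at 10 µM compound, in 0.5 log10 steps, duplicate wells, three replicate tests per virus. Incubated 72 h at 37°C, stained with crystal violet, A590 read. EC50 from four-parameter fit.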

[26] = test system: Poliovirus 2; assay: Antiviral activity against Human poliovirus 2 10243 infected in human HeLa cells assessed as reduction in virus-induced cytopathic effect after 72 hrs by crystal violet staining-based assay; format: functional, organism-based; conditions: Enterovirus C, 10243, HeLa; summary of the method: as §1
[27] = test system: Poliovirus 1; assay: Antiviral activity against Human poliovirus 1 10236 infected in human HeLa cells assessed as reduction in virus-induced cytopathic effect after 72 hrs by crystal violet staining-based assay; format: functional, organism-based; conditions: Enterovirus C, 10236, HeLa; summary of the method: as §1
[28] = test system: Poliovirus 1; assay: Antiviral activity against Human poliovirus 1 10689 infected in human HeLa cells assessed as reduction in virus-induced cytopathic effect after 72 hrs by crystal violet staining-based assay; format: functional, organism-based; conditions: Enterovirus C, 10689, HeLa; summary of the method: as §1
[29] = test system: Poliovirus 1; assay: Antiviral activity against Human poliovirus 1 10235 infected in human HeLa cells assessed as reduction in virus-induced cytopathic effect after 72 hrs by crystal violet staining-based assay; format: functional, organism-based; conditions: Enterovirus C, 10235, HeLa; summary of the method: as §1

Row | Structure (SMILES) | pEC50 [1] | pEC50 [2] | pEC50 [3] | pEC50 [4] | selectivity ratio [5] | pEC50 [6] | pEC50 [7] | pEC50 [8] | pEC50 [9] | pEC50 [10] | pEC50 [11] | pEC50 [12] | pEC50 [13] | pEC50 [14] | pEC50 [15] | pEC50 [16] | pEC50 [17] | pEC50 [18] | pEC50 [19] | pEC50 [20] | further results
1 | Cc1ccc(C(=O)CCCCOc2ccc(C3=NCCO3)cc2)s1 | 7.30 | 7.52 | 7.00 | < 4.00 | > 1670 | 6.23 | 7.40 | 6.57 | 5.44 | 6.49 | 6.35 | 5.10 | 5.50 | 4.90 | 4.31 | 6.03 | < 4.00 | < 4.00 | 5.24 | 6.77 | pEC50 [21]: < 4.00; pEC50 [22]: 7.52; pEC50 [23]: 6.46; pEC50 [24]: 7.70; pEC50 [25]: 6.44; pEC50 [26]: 7.40; pEC50 [27]: 5.57; pEC50 [28]: 7.22; pEC50 [29]: 5.34
2 | Cc1ccc(C(=O)CCCCSc2ccc(C3=NCCO3)cc2)s1 | 5.27 | 5.92 | 5.27 | 6.89 | 146 | 5.64 | 6.00 | 5.82 | 5.07 | 6.48 | 5.07 | 5.31 | 5.09 | 6.15 | 5.70 | 5.25 | < 5.00 | 5.90 | 5.19 | 5.95 | pEC50 [21]: 5.53; pEC50 [22]: 5.61; pEC50 [23]: 5.78; pEC50 [24]: 5.63; pEC50 [25]: 6.48; pEC50 [26]: 5.75; pEC50 [27]: 6.14; pEC50 [28]: 5.69; pEC50 [29]: 5.07
3 | Cc1ccc(C(=O)CCC/C=C/c2ccc(C3=NCCO3)cc2)s1 | 7.52 | 7.52 | 7.52 | 7.70 | > 1850 | 7.22 | 7.70 | 7.52 | 6.57 | 7.30 | 6.72 | 5.95 | 6.43 | 6.47 | 5.90 | 6.66 | 5.95 | 7.52 | 6.55 | 6.02 | pEC50 [21]: 6.62; pEC50 [22]: 7.70; pEC50 [23]: 7.40; pEC50 [24]: 7.70; pEC50 [25]: 7.28; pEC50 [26]: 7.52; pEC50 [27]: 6.14; pEC50 [28]: 7.47; pEC50 [29]: 6.40
